Source: PubChem
CHRM5 agonist: agonists of human muscarinic M5 receptor (CHRM5); activation, % at 3 µM; P08912; CHO-K1 hM5 cells, Fluo-8 calcium fluorescence; 0% DMSO wells, 100% maximal acetylcholine response; 360,000 compounds, 0.19% hits; AID 624037;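 active means activation above the run's mean over test compounds plus 3 SD, cut at about 23% in these data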;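 further: signal is peak over basal fluorescence ratio across the kinetic read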
Target sequence (P08912 whole entry, looked up): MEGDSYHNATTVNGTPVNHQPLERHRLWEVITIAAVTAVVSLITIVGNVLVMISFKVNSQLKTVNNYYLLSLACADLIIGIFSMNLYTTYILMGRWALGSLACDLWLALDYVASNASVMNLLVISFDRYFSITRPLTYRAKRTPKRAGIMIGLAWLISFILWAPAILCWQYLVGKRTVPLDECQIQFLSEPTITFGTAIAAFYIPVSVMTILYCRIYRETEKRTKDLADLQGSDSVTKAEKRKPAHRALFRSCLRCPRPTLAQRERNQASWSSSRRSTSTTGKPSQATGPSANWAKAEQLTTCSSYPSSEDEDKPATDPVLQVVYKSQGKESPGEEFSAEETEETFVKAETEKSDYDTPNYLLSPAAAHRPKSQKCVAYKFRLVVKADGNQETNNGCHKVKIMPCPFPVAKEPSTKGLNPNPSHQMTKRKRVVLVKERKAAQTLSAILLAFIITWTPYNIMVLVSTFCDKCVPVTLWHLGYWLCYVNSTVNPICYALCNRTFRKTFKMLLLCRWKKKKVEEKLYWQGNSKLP
CHRM4 agonist: CHRM4 agonism in calcium assay; CHO-K1 hM4/Gqi5, Fluo-8 calcium fluorescence; vehicle 0%, full acetylcholine response 100%; activation, % at 3 µM; P08173; 360,000 compounds, 0.14% hits;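 active means activation above the run mean over all test wells plus 3 SD, cut at about 32% in these data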;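 further: peak over basal fluorescence ratio per well then scaled between controls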
CHRM5 PAM: CHRM5 positive allosteric modulation; P08912; CHO-K1 hM5, Fluo-8 calcium, ACh EC20 PAM; 0% = ACh EC20, 100% = ACh EC100; activation, % at 3 µM; 360,000 compounds, 0.3% hits;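 active means activation above the run cutoff, the mean activation of all test compounds plus 3 SD, cut at about 18% in these data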
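Measured by: Fluo-8 calcium fluorescence; material: human M5 receptor in CHO-K1 cells; schedule: Post-acetylcholine fluorescence recording 140 s; benchmarks: low control EC20 acetylcholine (0%), high control EC100 acetylcholine (100%); read-out: Max/basal fluorescence ratio as % of EC20–EC100 ACh window; compound: single dose, 3 µM nominal final test concentration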
M4 antag: blocks acetylcholine activation of human M4 receptor; P08173; CHO-hM4 cells, ACh EC80, Fluo-8 calcium fluorescence; inhibition, % at 3 µM; 360,000 compounds, 0.73% hits; AID 624125;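 active means inhibition above its plate's cutoff, the mean inhibition of sample wells plus 3 SD, cut at about 27% in these data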
CHRM5 antagonist: CHRM5 antagonism in calcium assay | inhibition, % at 3 µM | AID 624040 | 360,000 compounds, 0.59% hits | CHO-hM5 cells, Fluo-8 calcium fluorescence, ACh EC80;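 active means inhibition above a per-plate cutoff, the mean of that plate's test compounds plus 3 SD, cut at about 27% in these data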
M4 PAM: positive allosteric modulators of human muscarinic M4 receptor | CHO-K1 hM4/Gqi5, Fluo-8 calcium fluorescence, ACh EC20; 0% = ACh EC20, 100% = maximal ACh | activation, % at 3 µM | 360,000 compounds, 0.4% hits | AID 624126;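 active means activation above its plate's cutoff, the mean activation of sample wells plus 3 SD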
Numbers stand for hits; i = inactive. Hits are enriched below; roughly 1.9% of the tested compounds scored in any of these assays.

SMILES	CHRM5 agonist	CHRM4 agonist	CHRM5 PAM	M4 antag	CHRM5 antagonist	M4 PAM
Cc1c(NC(=O)c2cc(-c3cccs3)nc3ccccc23)c(=O)n(-c2ccccc2)n1C	i	i	i	i	27.1	i
Cc1sc(NC(=O)C2C3C=CC(C3)C2C(=O)O)c(C(N)=O)c1-c1ccc(C(C)C)cc1 (centres undefined)	i	i	i	i	i	i
C/C(=N\O)C(C)NC(=O)c1ccccc1 (centres undefined)	i	i	i	i	i	i
O=C(NNC1=NCCCCC1)c1cccc([N+](=O)[O-])c1	i	i	19	i	i	i
CCN(CC)C(=O)c1ccc(COc2ccc(Cl)c(C)c2)o1	i	i	i	i	31	i
Cc1ccc(NC2CCCN(C(=O)c3cc4ncccn4n3)C2)cc1C (centres undefined)	i	i	i	i	i	i
O=C(Nc1ccc2c(c1)OCO2)c1cc(C2CCCN(C(=O)CCc3ccccc3)C2)on1 (centres undefined)	i	i	i	i	i	i
CC(C)Cc1ccc(C(C)C(=O)Nc2nccs2)cc1 (centres undefined)	38.4	34.3	i	29.7	i	i
CN1C[C@@H]2C(c3ccccc3)C3(c4ccc(C#N)cc4)CC2(C3)[C@H]1c1ccccc1 (some centres undefined)	i	i	i	i	i	i
N/C(=N\OC(=O)c1cccc([N+](=O)[O-])c1)c1cccnc1	i	i	i	i	i	25
O=C(CCNS(=O)(=O)c1cccc2nsnc12)NCc1ccccc1Cl	i	i	i	i	i	i
O=C(O)c1cc([N+](=O)[O-])c(Sc2nc3ccccc3[nH]2)c([N+](=O)[O-])c1	i	i	i	i	i	i
Cc1cc(NS(=O)(=O)c2c(C)c(C)cc(C)c2C)no1	i	i	i	i	i	i
CC(/C=N/NC(=O)c1nnn(-c2nonc2N)c1C(C)C)=C\c1ccco1	i	i	i	i	i	17
COc1ccc(CCN2CCC(CN3C(=S)NC[C@@H]3CC(C)C)CC2)cc1OC	i	i	i	i	i	i
CCOc1ccccc1CNS(=O)(=O)c1ccc(-c2cnc(C3CC3)o2)cc1	i	i	i	28.2	27.6	i
OC1(C#CCCN2CCCCC2)c2ccccc2-c2ccccc21	i	i	i	56	90	i
C[C@H](CO)N1C[C@H](C)[C@@H](CN(C)S(=O)(=O)c2cccs2)Oc2c(NC(=O)Cc3ccccc3)cccc2C1=O	i	i	i	i	i	i
CCCn1nnc2c(=O)oc3ccccc3c21	i	i	i	i	i	i
O=C(O)c1cccc(CSc2ncn[nH]2)c1	i	i	i	i	i	i
COc1ccc(Cc2nnc(NC(=O)CSc3ccc(C)cc3)s2)cc1OC	74.4	95.3	i	i	i	i
COc1ccc(CNC(=O)c2cc(S(=O)(=O)N3CCCCC3)ccc2N2CCOCC2)cc1OC	i	i	i	i	i	i
Cc1ccc(O)c(NC(=S)NC(=O)Cc2ccc(Cl)cc2)c1	61	140	i	100	81	i
C/C(=N\NC(=O)c1cccc(S(=O)(=O)N2CCCC2)c1)c1ccc(OCC(=O)N(C)C)cc1	i	i	i	i	i	i
Cc1ccc(N/C(N)=N/c2nc(C)cc(C)n2)cc1	i	i	i	i	i	i
SMILES	CHRM5 agonist	CHRM4 agonist	CHRM5 PAM	M4 antag	CHRM5 antagonist	M4 PAM
CN(C)S(=O)(=O)c1ccc(C(=O)Nc2ccc(CCC(=O)N3CCCC3)cc2)cc1	i	i	i	i	i	i
COCCCN1C(=O)C(CC(=O)NC2CCCC2)CC(C(=O)N2CCOCC2)=C1C (centres undefined)	i	i	i	i	i	i
O=C(CCCc1ccccc1)NCCCN1CCOCC1	i	i	i	i	i	i
Brc1cccc(OCCCCN2CCCCC2)c1	i	i	i	53	i	i
Fc1ccc(-c2cc3nc(-c4ccccc4)cc(N4CCN(CCN5CCOCC5)CC4)n3n2)cc1	i	33	i	i	i	i
CN1C(C(=O)NCc2cccc(Br)c2)CC2Cn3c(nc4cc5ccccc5cc43)C21 (centres undefined)	i	i	i	i	i	i
COCCn1c(SCC(=O)NCc2ccccc2)nnc1-c1ccco1	i	i	i	i	i	18.4
CC(C)C[C@H]1CNC(=S)N1CC1CCN(CCCCc2ccccc2)CC1	i	i	i	42	i	i
O=C(Cc1ccc(Br)cc1)OCC(=O)c1ccc2c(c1)OCCO2	i	i	i	i	i	30
Fc1ccc(COc2ccc(Cl)cc2/C=N/Nc2nc(N3CCCC3)nc(N3CCCC3)n2)cc1	i	34.1	i	i	i	i
COc1ccc(C(=O)Nc2cc(=O)[nH]c3ncnn23)cc1	i	i	i	29.4	i	i
COCCCNC(=O)/C=C/[C@H]1O[C@@H](n2cnc3c(NC(=O)c4ccccc4)ncnc32)[C@H](O)[C@@H]1O	i	i	i	i	i	23
COC(=O)C1=C(C)OC(N)=C(C#N)C1c1cc2cc(C)ccc2nc1Cl (centres undefined)	26	i	i	i	i	i
CC1(C(O)(C#CC[N+]2(C)CCCCC2)c2ccccc2)CCCC1 (centres undefined)	i	i	i	99	100	i
CCCn1c(N)c(C(=O)CN(C)CC(=O)Nc2ccccc2C(F)(F)F)c(=O)[nH]c1=O	i	i	i	i	i	i
CS(=O)(=O)c1ccccc1C(=O)Nc1ccc(-c2nc3ccccc3[nH]2)cc1	i	i	i	i	i	i
O=C(Nc1cccs1)OCCN1CCN(Cc2ccccc2)CCC1=O	i	i	i	i	i	i
Cc1cc(/C=C2/SC(=S)N(c3cccc(C(F)(F)F)c3)C2=O)c(C)n1-c1cccnc1	i	i	i	39	i	i
CC1CCCN(CCC(=O)c2ccccc2)C1 (centres undefined)	i	i	i	i	i	i
O=C(CCN1CCN(Cc2ccccc2)CC1)Nc1ccc(OCc2ccccc2)cc1	i	i	i	54	i	i
CCCCC(O)(CCN1CCOCC1)c1ccc(Cl)cc1 (centres undefined)	i	i	i	68	32	i
O=C(O)C(c1ccccc1)N1C(=O)/C(=C\c2ccc(O)c(O)c2)SC1=S (centres undefined)	i	35.0	i	i	i	i
O=S(=O)([O-])CCC[N+]1(CC#Cc2ccccc2)CCCCC1	i	i	i	i	i	i
COc1cc2sc(-c3ccc(S(C)(=O)=O)cc3)c(-c3ccc4c(c3)OCO4)c2cc1OC	i	i	i	i	i	i
Cc1cc2cc(CNC(=S)NC3CCCCC3)ccc2[nH]1	i	i	i	i	i	i
CN(C)C1CN(Cc2cn(Cc3ccc(C(F)(F)F)cc3)nn2)S(=O)(=O)C1 (centres undefined)	i	i	i	i	i	i
O=C(NCc1ccccc1)C(c1ccc(C(F)(F)F)cc1)n1c(=O)c(-c2cc3ccccc3[nH]2)nc2ccccc21 (centres undefined)	i	i	i	i	i	i
